Test results: ChEMBL document CHEMBL1165860, “Synthesis and potential cytotoxic activity of new phenanthrylphenol-pyrrolobenzodiazepines” (2010)
Activity calls are given as the source filed them. The calls are words filed in the database; no cut-off is given here.

Tests used:
K562 = assay: Growth inhibition of human K562 cells after 24 hrs by MTT assay; format: functional; conditions: K562, 24 h
RXF 393 = assay: Growth inhibition of human RXF393 cells after 24 hrs by MTT assay; format: functional; conditions: RXF 393, 24 h
SNB-75 = assay: Growth inhibition of human SNB75 cells after 24 hrs by MTT assay; format: functional; conditions: SNB-75, 24 h
OVCAR-3 = assay: Growth inhibition of human OVCAR-3 cells after 24 hrs by MTT assay; format: functional; conditions: OVCAR-3, 24 h
MCF7 [1] = assay: Growth inhibition of human MCF7 cells after 24 hrs by MTT assay; format: functional; conditions: MCF7, 24 h
SK-MEL-2 = assay: Growth inhibition of human SK-MEL-2 cells after 24 hrs by MTT assay; format: functional; conditions: SK-MEL-2, 24 h
MCF7 [2] = assay: Induction of apoptosis in human MCF7 cells assessed as increase of caspase 9 activation at 4 uM after 1 hr by fluorimetry based assay; format: functional, cell-based
T47D = assay: Growth inhibition of human T47D cells after 24 hrs by MTT assay; format: functional
HCT-116 = assay: Growth inhibition of human HCT116 cells after 24 hrs by MTT assay; format: functional; conditions: HCT-116, 24 h
COLO 205 = assay: Growth inhibition of human COLO205 cells after 24 hrs by MTT assay; format: functional; conditions: COLO 205, 24 h
Malme-3M = assay: Growth inhibition of human MALME-3M cells after 24 hrs by MTT assay; format: functional
MCF7 [3] = assay: Cell cycle arrest in human MCF7 cells assessed as accumulation at G1 phase at 4 uM after 24 hrs using propidium iodide staining by flow cytometry; format: functional
In short: (§1)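 MCF-7 cells were grown in DMEM with 10% fetal calf serum, penicillin and streptomycin, at 37 °C in 5% CO2. They were treated for 24 h at 2 and 4 µM, with DMSO-treated cells as controls. Cells were trypsinised, fixed in ice-cold 70% ethanol at 4 °C for 30 min, and RNaseA-treated at 37 °C for 30 min. Phases were read by flow cytometry.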

BT-549 = assay: Growth inhibition of human BT549 cells after 24 hrs by MTT assay; format: functional; conditions: BT-549, 24 h
MCF7 [4] = assay: Cell cycle arrest in human MCF7 cells assessed as accumulation at G1 phase at 2 uM after 24 hrs using propidium iodide staining by flow cytometry; format: functional; in short: as §1
SF-268 = assay: Growth inhibition of human SF268 cells after 24 hrs by MTT assay; format: functional; conditions: SF-268, 24 h
UO-31 = assay: Growth inhibition of human UO31 cells after 24 hrs by MTT assay; format: functional; conditions: UO-31, 24 h
IGROV-1 = assay: Growth inhibition of human IGROV1 cells after 24 hrs by MTT assay; format: functional; conditions: IGROV-1, 24 h
ACHN = assay: Growth inhibition of human ACHN cells after 24 hrs by MTT assay; format: functional
MCF7 [5] = assay: Cell cycle arrest in human MCF7 cells assessed as accumulation at S phase at 2 uM after 24 hrs using propidium iodide staining by flow cytometry; format: functional; in short: as §1
NCI-H460 = assay: Growth inhibition of human NCI-H460 cells after 24 hrs by MTT assay; format: functional; conditions: NCI-H460, 24 h
SN12C = assay: Growth inhibition of human SN12C cells after 24 hrs by MTT assay; format: functional
HOP-92 = assay: Growth inhibition of human HOP92 cells after 24 hrs by MTT assay; format: functional; conditions: HOP-92, 24 h
TK-10 = assay: Growth inhibition of human TK10 cells after 24 hrs by MTT assay; format: functional; conditions: TK-10, 24 h
LOX IMVI = assay: Growth inhibition of human LOXIMVI cells after 24 hrs by MTT assay; format: functional
MOLT-4 = assay: Growth inhibition of human MOLT4 cells after 24 hrs by MTT assay; format: functional; conditions: MOLT-4, 24 h
HL-60(TB) = assay: Growth inhibition of human HL-60(TB) cells after 24 hrs by MTT assay; format: functional; conditions: HL-60, 24 h
UACC-257 = assay: Growth inhibition of human UACC257 cells after 24 hrs by MTT assay; format: functional; conditions: UACC-257, 24 h
DU-145 = assay: Growth inhibition of human DU145 cells after 24 hrs by MTT assay; format: functional; conditions: DU-145, 24 h
[6] = Growth inhibition of human Hs 578T cells after 24 hrs by MTT assay; format: functional
EKVX = assay: Growth inhibition of human EKVX cells after 24 hrs by MTT assay; format: functional
SK-MEL-5 = assay: Growth inhibition of human SK-MEL-5 cells after 24 hrs by MTT assay; format: functional; conditions: SK-MEL-5, 24 h
U-251 = assay: Growth inhibition of human U251 cells after 24 hrs by MTT assay; format: functional; conditions: U-251, 24 h
MCF7 [7] = assay: Cell cycle arrest in human MCF7 cells assessed as accumulation at G0 phase at 2 uM after 24 hrs using propidium iodide staining by flow cytometry; format: functional; in short: as §1
CAKI-1 = assay: Growth inhibition of human Caki1 cells after 24 hrs by MTT assay; format: functional; conditions: CAKI-1, 24 h
MCF7 [8] = assay: Increase of PARP cleavage in human MCF7 cells at 2 uM after 24 hrs by Western blot analysis; format: functional, cell-based
In short: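 MCF-7 cells were grown in DMEM with 10% FCS and penicillin/streptomycin at 37 °C in 5% CO2, then treated for 24 h. Cells were lysed in ice-cold RIPA buffer with protease inhibitors and NaF. Protein was measured by Bradford assay, and 30 µg per lane was run on 12% SDS-PAGE and transferred to PVDF. Antibody steps: primary at 4 °C overnight, HRP secondary 1:2000, chemiluminescent detection.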

Nucleic Acid = assay: Inhibition of Escherichia coli pBR322 DNA cleavage after 16 hrs by RED100-restriction endonuclease digestion assay; format: nucleic-acid assay
In short: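 pBR322 DNA was preincubated with compound at final 2, 4, 8, 16 and 32 µM for 16 h at 37 °C. BamHI (10 U/µl) in BamHI buffer was then added for 2 h at 37 °C. Products were separated on agarose in 0.5× Tris–acetate EDTA at 80 V for 1 h and stained with ethidium bromide. Cut and uncut DNA served as controls.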

MCF7 [9] = assay: Cytotoxicity against human MCF7 cells at 2 uM after 24 hrs by MTT assay relative to control; format: functional
In short: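 MCF-7 cells were seeded at 10,000 cells/well in DMEM with 10% fetal calf serum. They were exposed to 0.5, 1, 2 and 4 µM for 24 h. MTT reduction to formazan was read at 570 nm, with untreated controls taken as 100% viability. DMSO-treated cells served as an additional control.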

MCF7 [10] = assay: Cell cycle arrest in human MCF7 cells assessed as accumulation at G2/M phase at 4 uM after 24 hrs using propidium iodide staining by flow cytometry; format: functional; in short: as §1
MCF7 [11] = assay: Induction of apoptosis in human MCF7 cells assessed as increase of caspase 8 activation at 4 uM after 1 hr by […] method; format: functional, cell-based
In short: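 Colorimetric caspase-8 kit on lysates of treated MCF-7 cells. The IETD-pNA substrate was incubated with cell lysate at 37 °C for 1 h, and absorbance was read at 405 nm. Untreated cells served as the control.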

COc1cc2c(cc1OCCCOc1ccc(-c3cc4ccccc4c4ccccc34)cc1)N=C[C@@H]1CCCN1C2=O
GI50 (K562): 270 nM
GI50 (RXF 393): 240 nM
GI50 (SNB-75): 210 nM
GI50 (OVCAR-3): 250 nM
GI50 (MCF7 [1]): 170 nM
GI50 (SK-MEL-2): 40 nM
Activity (MCF7 [2]): Active
GI50 (T47D): 80 nM
GI50 (HCT-116): 250 nM
GI50 (COLO 205): 1190 nM
GI50 (Malme-3M): 1590 nM
Activity (MCF7 [3]): 75.33%
GI50 (BT-549): 270 nM
Activity (MCF7 [4]): 68.99%
GI50 (SF-268): 860 nM
GI50 (UO-31): 160 nM
GI50 (IGROV-1): 120 nM
GI50 (ACHN): 1260 nM
Activity (MCF7 [5]): 17.29%
GI50 (NCI-H460): 1040 nM
GI50 (SN12C): 510 nM
GI50 (HOP-92): 360 nM
GI50 (TK-10): 600 nM
GI50 (LOX IMVI): 1020 nM
GI50 (MOLT-4): 180 nM
GI50 (HL-60(TB)): 170 nM
GI50 (UACC-257): 1360 nM
GI50 (DU-145): 400 nM
GI50 [6]: 1020 nM
GI50 (EKVX): 1050 nM
GI50 (SK-MEL-5): 1060 nM
GI50 (U-251): 910 nM
Activity (MCF7 [7]): 4.47%
GI50 (CAKI-1): 400 nM
Activity (MCF7 [8]): Active
inhibition (Nucleic Acid): Dose-dependent effect
Activity (MCF7 [9]): <=50%
Activity (MCF7 [10]): 3.94%
Activity (MCF7 [11]): Active
